Experimental data collected from several papers.
Each line is one published result; the experiments were not run side by side.
Target: Mitogen-activated protein kinase kinase kinase 20 (MAP3K20, Homo sapiens, UniProt Q9NYL2)

| Structure (SMILES) | effect on | mode | technique | tested at | quantity | result |
| --- | --- | --- | --- | --- | --- | --- |
| CC(C)(C)c1nc2c(s1)c1nc(N)ncc1c1ccc(NS(=O)(=O)c3c(F)cccc3F)c(F)c12 | enzyme activity | inhibitor | radiometric | 1 µM | remaining activity | 103% |
| COc1cccc2c(NCc3ccccc3)nc(-n3c(N)nc4ccccc43)nc12 | target engagement in cells | inhibitor | chemoproteomics | 20 mM | inhibition | -3.3% |
| Cn1c2c(c3ccc(Cl)c(Cl)c31)C(C#N)C1(CCNCC1)NC2=O (racemic) | thermal stability | – | DSF | 10 µM | ΔTm | 0 °C |
| CC(=O)c1c(NS(C)(=O)=O)c2cc(-c3ccc(Cl)cc3)c(-c3ccc(Cl)cc3Cl)nc2n(C)c1=O | cell-free assay | – | competition with immobilised ligand | 1 µM | remaining binding | 92% |
| c1nc2c(Nc3ccc4c(c3)OCCO4)nc(Nc3ccc4c(c3)OCCO4)nc2[nH]1 | enzyme activity | inhibitor | – | 10 µM | activity vs control | 76% |
| CCCCNc1ncc2c(-c3ccc(F)cc3)nn(C[C@H]3CC[C@H](N)CC3)c2n1 | target engagement in cells | inhibitor | chemoproteomics | 20 mM | inhibition | 35.9% |
| CCCCN(CCCC)C(=O)CN1C[C@H](c2cc(OC)c3c(c2)OCO3)[C@@H](C(=O)O)[C@@H]1CC(C)(C)CCC | cell-free assay | – | competition with immobilised ligand | 1 µM | remaining binding | 85.2% |
| COc1cc2c(N3CCN(C(=O)Nc4ccc(OC(C)C)cc4)CC3)ncnc2cc1OCCCN1CCCCC1 | cell-free assay | – | – | 0.5 µM | remaining signal | 99.7% |
| COc1cc2nccc(Oc3ccc(NC(=O)c4c5n(n(-c6ccc(F)cc6)c4=O)CCCC5)cc3)c2cc1OC | enzyme activity | inhibitor | – | 0.1 µM | inhibition | -4% |
| CO[C@H]1CC[C@H](CNc2ccc(S(=O)(=O)NC(=O)c3ccc(N4CCN(CC5=C(c6ccc(Cl)cc6)CC(C)(C)CC5)CC4)cc3Oc3cnc4[nH]ccc4c3)cc2[N+](=O)[O-])CC1 | cell-free assay | – | competition with immobilised ligand | 1 µM | remaining binding | 100% |
| CC1(C)NC(=O)c2[nH]c3c(Cl)c(Cl)ccc3c2C1C#N (centres unmarked) | thermal stability | – | DSF | 10 µM | ΔTm | 0.6 °C |
| Cc1ccc(NC(=O)c2ccc(CN3CCN(C)CC3)cc2)cc1Nc1nc(-c2cccnc2)cs1 | cell-free assay | – | – | 0.5 µM | remaining signal | 86.8% |
| CC(C)(O)[C@H]1CC[C@H](Nc2ccc3ncc(-c4cccc(C(F)(F)F)c4)n3n2)CC1 | enzyme activity | inhibitor | – | 1 µM | remaining activity | 75.7% |
| O=C1Nc2ccc(Cl)cc2C1=Cc1cc(Cl)c(O)c(Cl)c1 | cell-free assay | – | – | 0.5 µM | remaining signal | 77.4% |
| Nc1ncnc2c1ncn2[C@@H]1O[C@H](COP(=O)(O)OP(=O)(O)OP(=O)(O)O)[C@@H](O)[C@H]1O | enzyme activity | substrate | mass spectrometry | – | Km | 140 µM |
| CCC1(CC)NC(=O)c2c(c3ccc(Cl)c(Cl)c3n2C)C1C#N (centres unmarked) | thermal stability | – | DSF | 10 µM | ΔTm | 0 °C |
| COc1ccc2c(O[C@@H]3C[C@H]4C(=O)N[C@]5(C(=O)O)CC5/C=C\CCCCC[C@H](NC(=O)OC5CCCC5)C(=O)N4C3)cc(-c3csc(NC(=O)C(C)C)n3)nc2c1C (some centres unmarked) | cell-free assay | – | competition with immobilised ligand | 1 µM | remaining binding | 83% |
| Cn1c2c(c3ccc(Cl)c(Cl)c31)C(C#N)C1(CCCC1)NC2=O (centres unmarked) | thermal stability | – | DSF | 10 µM | ΔTm | -0.1 °C |
| CC(=O)N1CCC(c2ccc(C(=O)NC(=N)N)cc2C(F)(F)F)CC1 | cell-free assay | – | competition with immobilised ligand | 1 µM | remaining binding | 100% |
| Cn1c2c(Cl)c(Cl)ccc2c2cc[nH]c(=O)c21 | thermal stability | – | DSF | 10 µM | ΔTm | -0.2 °C |
| COc1cc2ncnc(Nc3ccc(F)c(Cl)c3)c2cc1OCCCN1CCOCC1 | cell-free assay | – | – | 0.5 µM | remaining signal | 96.2% |
| Cc1ccc(C(=O)Nc2ccc(CN3CCN(C)CC3)c(C(F)(F)F)c2)cc1C#Cc1cnc2cccnn12 | enzyme activity | inhibitor | – | 23.5 nM | remaining activity | 2.9% |
| CNC(=O)c1ccc(Nc2ncc(C(F)(F)F)c(NCc3nccnc3N(C)S(C)(=O)=O)n2)cc1 | cell-free assay | – | competition with immobilised ligand | 0.1 µM | remaining binding | 100% |
| Cn1c2c(Cl)c(Cl)ccc2c2cn[nH]c(=O)c21 | thermal stability | – | DSF | 10 µM | ΔTm | 0.4 °C |
| CCCOc1ccc([C@H]2[C@H](C(=O)O)[C@@H](c3ccc4c(c3)OCO4)CN2CC(=O)Nc2c(CC)cccc2CC)cc1 | cell-free assay | – | competition with immobilised ligand | 1 µM | remaining binding | 90% |
| O=C(Nc1cnn(-c2csc(C(=O)NC3COC3)c2)c1)Nc1c(F)cccc1Cl | enzyme activity | inhibitor | – | 5 µM | remaining activity | 90.4% |
